Measurements pooled from the literature.
Compare with care: the assays were run in different laboratories.
Medium: plasma

Compound | host | route | dose | notes | measurement | value
CCOC(=O)c1c(NC(=O)CNC(C)C)sc2c1CCCCC2 | male mouse | intraperitoneal | 100 mg/kg | single dose | AUC(0-t) | 19300 ng·h/mL
CC(C)=CCC[C@](C)(O[C@@H]1O[C@H](CO)[C@@H](O)[C@H](O)[C@H]1O)[C@H]1CC[C@]2(C)[C@@H]1[C@H](O)C[C@@H]1[C@@]3(C)CC[C@H](O)C(C)(C)[C@@H]3CC[C@]12C | mouse | oral | 10 mg/kg | – | AUC(0-t) | 655 ng·h/mL
CC[C@H](C)[C@H](NC(=O)[C@H](Cc1ccccc1)NC(=O)[C@H](CCC(=O)O)NC(=O)[C@H](CCCCN)NC(=O)[C@H](C)NC(=O)[C@H](C)NC(=O)[C@H](CCC(N)=O)NC(=O)CNC(=O)[C@H](CCC(=O)O)NC(=O)[C@H](CC(C)C)NC(=O)[C@H](Cc1ccc(O)cc1)NC(=O)[C@H](CO)NC(=O)[C@H](CO)NC(=O)[C@@H](NC(=O)[C@H](CC(=O)O)NC(=O)[C@H](CO)NC(=O)[C@@H](NC(=O)[C@H](Cc1ccccc1)NC(=O)[C@@H](NC(=O)CNC(=O)[C@H](CCC(=O)O)NC(=O)[C@H](C)NC(=O)N(N)Cc1c[nH]cn1)[C@@H](C)O)[C@@H](C)O)C(C)C)C(=O)N[C@@H](C)C(=O)N[C@@H](Cc1c[nH]c2ccccc12)C(=O)N[C@@H](CC(C)C)C(=O)N[C@H](C(=O)N[C@@H](CCCNC(=N)N)C(=O)NCC(=O)N[C@@H](CCCNC(=N)N)C(=O)NCC(=O)O)C(C)C | male CD-1 mouse | intravenous | 1 mg/kg | single dose | AUC(0-t) | 2390 ng·h/mL
O=C1CCC(N2Cc3c(ccc4c3OCC43CCN(Cc4ccccc4)CC3)C2=O)C(=O)N1 (stereo not drawn) | male CD-1 mouse | oral | 3 mg/kg | – | AUC(0-inf) | 1340 ng·h/mL
COc1cc(C(=O)c2nc(-c3cccc4[nH]ccc34)c[nH]2)cc(OC)c1OC | male CD-1 mouse | intraperitoneal | 15 mg/kg | – | AUC(0-t) | 1510 ng·h/mL
N=C(N)NCCC[C@H](NC(=O)[C@H](Cc1ccccc1)NC(=O)[C@H](CCC(N)=O)NC(=O)OCc1ccccc1)C(=O)c1nccs1 | female C57BL/6 mouse | intravenous | 5 mg/kg | – | AUC(0-t) | 1180 ng·h/mL
CN(C)C1(CNC(=O)c2ccc3c(c2)CCN3C(=O)c2ccccc2)CCOCC1 | male CD-1 mouse | intraperitoneal | 30 mg/kg | – | AUC(0-inf) | 246 ng·h/mL
C[C@@H](O)[C@@H]1NC(=O)CNC(=O)[C@H](Cc2c[nH]cn2)NC(=O)[C@H](Cc2c[nH]c3ccccc23)NC(=O)[C@H](CC(N)=O)NC(=O)CNC(=O)C[C@@H](C(=O)N[C@@H](Cc2c[nH]c3ccccc23)C(=O)N[C@@H](Cc2ccccc2)C(=O)N[C@@H](Cc2ccccc2)C(=O)N[C@@H](CC(N)=O)C(=O)N[C@@H](Cc2ccc(O)cc2)C(=O)N[C@@H](Cc2ccc(O)cc2)C(=O)N[C@@H](Cc2c[nH]c3ccccc23)C(=O)O)NC(=O)[C@@H]2CCCN2C(=O)[C@H](CO)NC1=O | mouse | intravenous | 3 mg/kg | – | AUC(0-t) | 35100 ng·h/mL
CC(C)[C@]12O[C@H]1[C@@H]1O[C@]13[C@]1(O[C@H]1C[C@H]1C4=C(CC[C@@]13C)C(=O)OC4)[C@@H]2O | SCID mouse | intravenous | 0.6 mg/kg | – | AUC(0-inf) | 619 ng·h/mL
